Sampled rows, rich in hits. Any-hit rate of the full collection: about 3.5%.
MrgX1 agonist – agonists of human MrgX1 receptor, primary screen, HEK293 cells, Fluo-4 calcium flux; Fluo-4 calcium fluorescence, agonist mode; active compounds read high; hit rate 0.44% among 310,000; AID 588627, 2011; B-score at 10 µM; Mas-related G-protein coupled receptor member X1 (Homo sapiens), Q96LB2;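 active = calcium response B-score plate-corrected fluorescence ratio at least 3 library SD, with starting fluorescence B-score inside 5 SD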
Target sequence (Q96LB2 whole entry, looked up): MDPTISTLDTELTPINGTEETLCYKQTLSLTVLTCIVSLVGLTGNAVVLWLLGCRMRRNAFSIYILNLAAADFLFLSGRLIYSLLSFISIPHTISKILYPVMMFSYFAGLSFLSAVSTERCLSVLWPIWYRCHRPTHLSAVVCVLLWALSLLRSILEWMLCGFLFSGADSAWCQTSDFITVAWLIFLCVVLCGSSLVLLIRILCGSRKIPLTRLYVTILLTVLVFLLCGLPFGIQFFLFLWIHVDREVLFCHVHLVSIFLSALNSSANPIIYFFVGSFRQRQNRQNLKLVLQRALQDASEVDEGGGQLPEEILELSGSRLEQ
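Assay system: MrgX1-expressing HEK293 cells / Amount: fifteen thousand cells per well / Doses: test compound in the initial addition of three / Timing: cells plated overnight, dye loaded 0.5 h 37 °C, 0.5 h room temperature / Technique: kinetic calcium dye fluorescence, Fluo-4 NW / Control set: positive and negative controls per plate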
RGS4 block – RGS4 inhibitors, primary screen, cell-based, HEK293 M3R inducible RGS4, calcium flux; Regulator of G-protein signaling 4 (Homo sapiens), P49798; Fluo-4 calcium flux; active compounds read high; triggered by carbachol at its EC20; B-score at 10 µM; AID 463165, 2010; hit rate 0.45% among 310,000;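 active = B-score, a plate-corrected calcium signal, over three deviations above library mean, with baseline fluorescence within five deviations of library mean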;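 note: RGS4 expression induced by doxycycline in cells with stable M3 receptor; B-score is computed from the integrated fluorescence ratio over baseline after carbachol; higher B-score means a larger calcium signal and so more RGS4 inhibition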
Target sequence (P49798 whole entry, looked up): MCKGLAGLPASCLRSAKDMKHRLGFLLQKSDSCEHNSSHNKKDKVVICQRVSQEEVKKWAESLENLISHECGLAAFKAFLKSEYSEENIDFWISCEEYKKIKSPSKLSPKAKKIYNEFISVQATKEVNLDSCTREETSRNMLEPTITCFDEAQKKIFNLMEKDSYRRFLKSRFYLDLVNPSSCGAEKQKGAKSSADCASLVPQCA
RGS4 act – RGS4 potentiators or activators, primary screen, cell-based, HEK293 M3R inducible RGS4, calcium flux; carbachol calcium flux Fluo4; active compounds read low; B-score at 10 µM; hit rate 0.92% among 310,000;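 active = B-score of the integrated calcium signal more than 4 SD below the library mean, with starting fluorescence not abnormally high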;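 note: negative B-score means reduced calcium response which marks RGS4 activation or potentiation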
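test system = HEK293 cells with stable M3R and inducible RGS4 | schedule = recording 10 s baseline at 1 Hz, 100 s post-agonist | technique = Fluo4-AM (2 µM) calcium-flux fluorescence, kinetic read | measure = Agonist-evoked peak-minus-minimum fluorescence over baseline, integrated ratio, B score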
MrgX1 allo act – positive allosteric modulators of MrgX1, primary screen, HEK293 cells, Fluo-4 calcium flux | FDSS; active compounds read high | B-score at 10 µM | Mas-related G-protein coupled receptor member X1 (Homo sapiens), Q96LB2 | hit rate 0.63% among 310,000;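 active = plate-corrected calcium response at least 3 library SD above typical, normal starting fluorescence, not activating the receptor alone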;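 note: compound read alongside a low EC10 to EC30 dose of BAM8-22 agonist; peak minus trough fluorescence over baseline measured at the second addition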
MrgX1 antagonist – antagonists of human MrgX1 receptor, primary screen, HEK293 cells, Fluo-4 calcium flux | B-score at 10 µM | Mas-related G-protein coupled receptor member X1 (Homo sapiens), Q96LB2 | BAM8-22 antagonism; active compounds read low | hit rate 1.3% among 310,000;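 active = calcium-response B-score plate-corrected more than 3 library SD below zero, starting fluorescence within 5 deviations, no agonist response on first addition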;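 note: peak minus trough fluorescence over baseline after final BAM8-22 challenge near maximal dose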
MrgX1 ant reconf – MrgX1 receptor antagonists, duplicate retest, confirmation, HEK293 cells, Fluo-4 calcium flux; AID 602420, 2012; hit rate 19% among 2,300; remaining BAM8-22 calcium response % of control (active compounds read low), % at 10 µM; BAM8-22 calcium flux; active compounds read low; shares compounds with MrgX1 antagonist;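 active = remaining agonist calcium response no higher than 100% minus 3 SD of agonist-only control wells, with starting fluorescence near control levels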;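 note: agonist BAM8-22 given at a near maximal EC90 to ECmax level; peak minus minimum fluorescence divided by baseline after agonist addition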
HEK293 Ca flux – nonspecific calcium signal in parental HEK293, confirmation, counter-screen for MrgX1 antagonist project, parental HEK293 cells, Fluo-4 calcium flux; AID 624111, 2012; Fluo-4 calcium fluorescence, FDSS; fluorescence ratio F(max-min)/F0 at 10 µM; hit rate 2% among 4,000; shares compounds with MrgX1 antagonist;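 active = duplicate-averaged calcium fluorescence ratio at least three times the standard deviation of buffer wells, a nonspecific response in parental cells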
HEK293 Ca counter – calcium response in parental HEK293 cells, primary screen, counter-screen for MrgX1 allosteric activator project, cell-based, Fluo-4 calcium flux, duplicate; shares compounds with MrgX1 antagonist; Fluo-4 fluorescence ratio; active compounds read high; fluorescence ratio F(max-min)/F0 at 10 µM; hit rate 0.4% among 4,000; AID 624114, 2012;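 active = calcium fluorescence ratio, averaged over duplicates, at least 3 SD of the buffer-well ratio, meaning a nonspecific response in receptor-free cells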;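 note: untransfected parental HEK293 lacking MrgX1 used as counterscreen for MrgX1 allosteric activators; fluorescence change taken during the second addition on a kinetic imager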
HEK293 Ca cntr2 – calcium response in parental HEK293 cells, primary screen, counter-screen for MrgX1 agonist project, cell-based, Fluo-4 calcium flux, duplicate, agonist mode | shares compounds with MrgX1 antagonist | Fluo-4 calcium fluorescence (FDSS); active compounds read high | fluorescence ratio F(max-min)/F0 at 10 µM | hit rate 8.7% among 4,000 | AID 624115, 2012;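 active = calcium fluorescence ratio at least three times the spread of buffer wells, meaning a non-specific response in parental cells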
Starred values were filed as active, the others as inactive; i = inactive; . = no result shown.

SMILES	MrgX1 agonist	RGS4 block	RGS4 act	MrgX1 allo act	MrgX1 antagonist	MrgX1 ant reconf	HEK293 Ca flux	HEK293 Ca counter	HEK293 Ca cntr2
CCOc1ccc(S(=O)(=O)N2CCN(Cc3ccc4c(c3)OCO4)CC2)cc1Cl	i	i	i	i	i	.	.	.	.
O=C(O)c1ccc(NC2=C(Cl)C(=O)c3ccccc3C2=O)cc1	i	i	-7.3*	i	-18*	13.5%*	i	i	i
CCC(C(=O)NC1CCCCC1)N(Cc1cccs1)C(=O)CCC(=O)Nc1cc(C)on1 (configuration not stated)	i	i	i	i	i	.	.	.	.
O=C(CN(C(=O)CNC(=O)c1cccs1)c1ccccc1F)NC1CCCC1	i	i	i	i	i	.	.	.	.
O=C(Nc1ccc2c(c1)OCO2)c1cc(-c2ccc(O)cc2)on1	i	i	i	i	i	.	.	.	.
O=S1(=O)N=C2CCCCCN2C(c2ccccc2)N1 (configuration not stated)	i	i	i	i	-4.62*	85.2%*	i	i	i
COc1cccc(CC2(CO)CCCN(Cc3cn[nH]c3-c3ccccc3)C2)c1 (configuration not stated)	i	i	i	i	-5.01*	72.3%*	i	i	i
CC(C)C(C)NC(=O)CN1C(=O)NC2(CCCc3ccccc32)C1=O (configuration not stated)	i	i	i	i	i	.	.	.	.
CC(=O)Nc1ccc(C(=S)NCCCO)cc1	i	i	i	i	i	.	.	.	.
COc1ccc(-c2nc3ccccc3c(=O)n2CCOc2ccccc2C)cc1	i	i	i	i	-7.01*	i	i	i	i
COC(=O)c1ccc2c(=O)n(CCN3CCOCC3)c(SCC(=O)NCc3ccccc3)nc2c1	i	i	i	i	i	.	.	.	.
Cc1ccc(C)c(CN2C(=O)C3CCCN3c3ccc(C#N)cc32)c1 (configuration not stated)	i	i	i	i	-5.61*	i	i	i	i
O=C(Nc1cccnc1)c1cccc(S(=O)(=O)N2CCCCC2)c1	i	i	i	i	-6.41*	i	i	i	i
CC(C)C(c1nnnn1C1CCCC1)N1CCCc2ccccc21 (configuration not stated)	i	i	i	i	-6.05*	i	i	i	i
COc1ccccc1NC(=O)COc1cc(C)nc(C(C)C)n1	i	i	i	i	-5.42*	i	i	i	i
C/C(=N\Nc1ccc(C(=O)O)cc1)c1ccc(Cl)s1	i	i	i	i	i	.	.	.	.
CSc1nc(-c2ccco2)cc(C(F)(F)F)c1C#N	i	i	i	i	i	.	.	.	.
COc1ccccc1NC(=O)CSc1ccc(-c2ccc(-n3ccnc3)cc2)nn1	i	i	i	i	-5.11*	i	i	i	i
Cc1ccccc1NC(=O)CSc1ccc(-c2ccc(-n3cccn3)cc2)nn1	i	i	i	i	i	.	.	.	.
Cc1cccc(OCCCC(=O)N2CCCCCC2)c1C	i	i	i	i	i	.	.	.	.
